# Columns and labels:
# [1] = target: Dual specificity tyrosine-phosphorylation-regulated kinase 3 (Homo sapiens) (UniProt O43781); assay: Inhibition of full length recombinant GST-tagged human DYRK3 expressed in baculovirus expression system at 1 uM by FRET assay relative to control
# [2] = target: Myotonin-protein kinase (Homo sapiens) (UniProt Q09013); assay: Inhibition of full length recombinant human DMPK expressed in baculovirus expression system at 1 uM by FRET assay relative to control
# [3] = target: Dual specificity protein kinase CLK2 (Homo sapiens) (UniProt P49760); assay: Inhibition of recombinant GST-tagged human CLK2 catalytic domain(137 to 498 residues)expressed in baculovirus expression system at 1 uM by FRET assay relative to control
# [4] = target: Casein kinase I isoform gamma-1 (Homo sapiens) (UniProt Q9HCP0); assay: Inhibition of CK1gamma1 (unknown origin) at 1 uM by FRET assay relative to control
# [5] = target: Serine/threonine-protein kinase Chk1 (Homo sapiens) (UniProt O14757); assay: Inhibition of recombinant full length His-tagged human CHK1 expressed in baculovirus expression system at 1 uM by FRET assay relative to control
# [6] = target: CDK2/Cyclin A2 (Homo sapiens) (UniProt P24941+P20248); assay: Inhibition of recombinant full length His-tagged human CDK2/CyclinA expressed in baculovirus expression system at 1 uM by FRET assay relative to control
# [7] = target: Cytoplasmic tyrosine-protein kinase BMX (Homo sapiens) (UniProt P51813); assay: Inhibition of recombinant full length His-tagged human Bmx cytoplasmic domain expressed in Baculovirus expression system at 1 uM by FRET assay relative to control
# [8] = target: Activin receptor type-1B (Homo sapiens) (UniProt P36896); assay: Inhibition of recombinant GST-tagged human ACVR1B catalytic domain (150 to 505 residues) expressed in baculovirus expression system at 1 uM by FRET assay relative to control
# [9] = target: Leukocyte tyrosine kinase receptor (Homo sapiens) (UniProt P29376); assay: Inhibition of recombinant GST-tagged human LTK cytoplasmic domain (440 to 864 residues) expressed in baculovirus expression system at 1 uM by FRET assay relative to control
# In short: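 Part of a 220-kinase panel run at a single concentration of 1 μM. Z′-LYTE format: phosphorylation of a labelled peptide read by FRET. Values reported as percent inhibition.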
# [10] = target: Mitogen-activated protein kinase kinase kinase kinase 5 (Homo sapiens) (UniProt Q9Y4K4); assay: Inhibition of recombinant full length His-tagged human KHS1 expressed in baculovirus expression system at 1 uM by FRET assay relative to control
# [11] = target: Homeodomain-interacting protein kinase 1 (Homo sapiens) (UniProt Q86Z02); assay: Inhibition of recombinant GST-tagged human HIPK1 catalytic domain expressed in baculovirus expression system at 1 uM by FRET relative to control
# In short: (§1)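 Single-point screen at 1 μM compound in a 220-kinase panel run by Life Technologies (SelectScreen). Z′-LYTE format: phosphorylation of a labeled peptide substrate read by FRET. Values are reported as percent inhibition.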
# [12] = target: Glycogen synthase kinase-3 alpha (Homo sapiens) (UniProt P49840); assay: Inhibition of GSK3alpha (unknown origin) at 1 uM by FRET relative to control
# [13] = target: Fibroblast growth factor receptor 1 (Homo sapiens) (UniProt P11362); assay: Inhibition of recombinant His-tagged human FGFR1 cytoplasmic domain expressed in baculovirus expression system at 1 uM by FRET assay relative to control; in short: as §1
# [14] = target: Protein kinase C epsilon type (Homo sapiens) (UniProt Q02156); assay: Inhibition of recombinant full length human PKCepsilon expressed in baculovirus expression system at 1 uM by FRET assay relative to control
# [15] = target: Protein kinase C beta type (Homo sapiens) (UniProt P05771); assay: Inhibition of PKCbeta1 (unknown origin) at 1 uM by FRET assay relative to control
# [16] = target: Serine/threonine-protein kinase PAK 4 (Homo sapiens, UniProt O96013); assay: Inhibition of recombinant GST-tagged human PAK4 catalytic domain expressed in baculovirus expression system at 1 uM by FRET assay relative to control; in short: as §1
# [17] = target: Ribosomal protein S6 kinase (Homo sapiens) (UniProt P51812+Q9UBS0+O75676+Q15349+O75582+P23443+Q9UK32+Q15418); assay: Inhibition of recombinant GST-tagged human p70S6K catalytic domain expressed in baculovirus expression system at 1 uM by FRET assay relative to control; in short: as §1
# [18] = target: Mitogen-activated protein kinase 12 (Homo sapiens) (UniProt P53778); assay: Inhibition of recombinant full length His-tagged human p38gamma expressed in baculovirus expression system at 1 uM by FRET assay relative to control
# [19] = target: Serine/threonine-protein kinase NLK (Homo sapiens) (UniProt Q9UBE8); assay: Inhibition of recombinant full length GST-tagged human NLK expressed in baculovirus expression system at 1 uM by FRET assay relative to control
# In short: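 Single-concentration screen at 1 μM in Life Technologies SelectScreen, across a 220-kinase panel. Z′-LYTE format measures phosphorylation of a labeled peptide by FRET. Results are reported as percent inhibition.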
# [20] = target: SRSF protein kinase 3 (Homo sapiens) (UniProt Q9UPE1); assay: Inhibition of recombinant full length N-terminal GST-tagged human MSSK1 expressed in baculovirus at 1 uM by FRET assay relative to control
# [21] = target: Serine/threonine-protein kinase WNK2 (Homo sapiens) (UniProt Q9Y3S1); assay: Inhibition of recombinant GST-tagged human WNK2 expressed in baculovirus expression system at 1 uM by FRET assay relative to control; in short: as §1
# [22] = target: Dual specificity protein kinase TTK (Homo sapiens) (UniProt P33981); assay: Inhibition of recombinant full length GST-tagged human TTK expressed in baculovirus expression system at 1 uM by FRET assay relative to control
# [23] = target: Serine/threonine-protein kinase SIK2 (Homo sapiens) (UniProt Q9H0K1); assay: Inhibition of SIK2 (unknown origin) at 1 uM by FRET assay relative to control
# [24] = target: Mitogen-activated protein kinase kinase kinase 9 (Homo sapiens, UniProt P80192); assay: Inhibition of recombinant human GST-tagged MLK1 expressed in baculovirus expression system by FRET assay
# [25] = target: Adrenergic receptor alpha-1 (Homo sapiens) (UniProt P35348+P25100+P35368); assay: Binding affinity to alpha1 adrenergic receptor (unknown origin) at 10 uM relative to control; format: protein assay
# In short: (§2)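 Broad radioligand-binding and enzyme screening panel covering 42 targets (biogenic amine and neuropeptide receptors, ion channels, neurotransmitter transporters, acetylcholinesterase). Single test concentration of 10 μM. Results expressed as binding relative to control, with a hit defined as >50% of control.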
# [26] = target: D(2) dopamine receptor (Homo sapiens) (UniProt P14416); assay: Binding affinity to recombinant human D2 short dopamine receptor at 10 uM relative to control; in short: as §2
# [27] = target: 5-hydroxytryptamine receptor 3A (Homo sapiens) (UniProt P46098); assay: Binding affinity to 5HT3 receptor (unknown origin) receptor at 10 uM relative to control; in short: as §2
# Dual specificity protein kinase CLK2 (Homo sapiens), sequence (P49760 whole entry, looked up, the tested form may be a part, canonical isoform): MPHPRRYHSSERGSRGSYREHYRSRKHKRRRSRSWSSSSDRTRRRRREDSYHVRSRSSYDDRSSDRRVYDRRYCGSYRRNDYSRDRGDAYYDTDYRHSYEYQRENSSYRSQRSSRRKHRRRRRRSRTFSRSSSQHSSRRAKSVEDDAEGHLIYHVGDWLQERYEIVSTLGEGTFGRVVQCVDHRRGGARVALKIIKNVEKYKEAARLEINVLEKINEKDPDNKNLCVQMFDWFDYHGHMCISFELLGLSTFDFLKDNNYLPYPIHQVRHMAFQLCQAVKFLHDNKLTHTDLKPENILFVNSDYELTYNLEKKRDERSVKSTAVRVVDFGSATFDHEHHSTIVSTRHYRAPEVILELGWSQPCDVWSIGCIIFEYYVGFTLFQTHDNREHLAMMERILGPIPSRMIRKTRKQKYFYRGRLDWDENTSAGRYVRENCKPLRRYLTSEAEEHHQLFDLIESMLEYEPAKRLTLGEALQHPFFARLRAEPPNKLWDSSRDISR
# Serine/threonine-protein kinase NLK (Homo sapiens), sequence (Q9UBE8 whole entry): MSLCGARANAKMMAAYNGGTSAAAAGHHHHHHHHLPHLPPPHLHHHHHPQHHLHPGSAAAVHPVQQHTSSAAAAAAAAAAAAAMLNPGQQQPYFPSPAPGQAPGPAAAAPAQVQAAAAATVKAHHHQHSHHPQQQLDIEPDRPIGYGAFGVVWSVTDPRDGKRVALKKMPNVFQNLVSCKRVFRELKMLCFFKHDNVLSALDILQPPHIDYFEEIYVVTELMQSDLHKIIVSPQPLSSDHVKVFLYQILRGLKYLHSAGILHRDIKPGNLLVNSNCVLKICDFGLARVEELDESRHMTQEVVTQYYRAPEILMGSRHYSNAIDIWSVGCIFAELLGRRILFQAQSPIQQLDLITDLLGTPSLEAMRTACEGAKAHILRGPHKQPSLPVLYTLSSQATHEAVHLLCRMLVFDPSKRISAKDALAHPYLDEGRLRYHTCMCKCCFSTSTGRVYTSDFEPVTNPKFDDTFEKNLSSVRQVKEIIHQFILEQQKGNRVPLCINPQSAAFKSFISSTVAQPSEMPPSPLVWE
# Homeodomain-interacting protein kinase 1 (Homo sapiens), sequence (Q86Z02 whole entry, looked up, the tested form may be a part): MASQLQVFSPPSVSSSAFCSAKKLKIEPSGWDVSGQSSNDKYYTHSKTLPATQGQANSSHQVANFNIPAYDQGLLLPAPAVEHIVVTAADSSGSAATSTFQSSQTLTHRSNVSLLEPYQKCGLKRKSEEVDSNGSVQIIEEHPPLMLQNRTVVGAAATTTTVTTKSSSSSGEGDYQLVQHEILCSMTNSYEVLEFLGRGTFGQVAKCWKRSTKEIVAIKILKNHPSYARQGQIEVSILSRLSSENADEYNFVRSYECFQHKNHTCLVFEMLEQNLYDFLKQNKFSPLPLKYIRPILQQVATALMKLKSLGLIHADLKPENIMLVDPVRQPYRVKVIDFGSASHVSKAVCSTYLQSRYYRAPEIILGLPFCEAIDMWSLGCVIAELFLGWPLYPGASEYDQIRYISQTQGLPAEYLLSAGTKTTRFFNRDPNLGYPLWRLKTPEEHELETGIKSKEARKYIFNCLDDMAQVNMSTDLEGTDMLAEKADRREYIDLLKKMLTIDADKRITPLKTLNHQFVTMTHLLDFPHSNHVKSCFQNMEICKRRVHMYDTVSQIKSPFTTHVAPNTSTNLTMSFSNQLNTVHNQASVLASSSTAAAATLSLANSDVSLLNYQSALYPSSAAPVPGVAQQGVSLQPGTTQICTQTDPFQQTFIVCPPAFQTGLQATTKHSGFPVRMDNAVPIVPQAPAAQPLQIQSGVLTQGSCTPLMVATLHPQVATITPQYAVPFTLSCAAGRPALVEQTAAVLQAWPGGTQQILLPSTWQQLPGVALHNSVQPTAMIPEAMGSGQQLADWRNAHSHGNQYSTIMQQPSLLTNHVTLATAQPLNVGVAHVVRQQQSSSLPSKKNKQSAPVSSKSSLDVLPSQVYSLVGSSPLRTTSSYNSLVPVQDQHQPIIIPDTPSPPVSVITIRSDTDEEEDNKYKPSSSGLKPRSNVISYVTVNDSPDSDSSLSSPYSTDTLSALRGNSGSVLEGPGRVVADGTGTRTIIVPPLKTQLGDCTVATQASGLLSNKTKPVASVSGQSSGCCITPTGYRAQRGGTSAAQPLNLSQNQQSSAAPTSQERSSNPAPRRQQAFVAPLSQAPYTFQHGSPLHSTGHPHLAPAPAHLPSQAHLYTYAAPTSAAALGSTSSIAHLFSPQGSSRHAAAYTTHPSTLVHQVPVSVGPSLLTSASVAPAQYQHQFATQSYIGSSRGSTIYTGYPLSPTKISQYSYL
# Serine/threonine-protein kinase WNK2 (Homo sapiens), sequence (Q9Y3S1 whole entry): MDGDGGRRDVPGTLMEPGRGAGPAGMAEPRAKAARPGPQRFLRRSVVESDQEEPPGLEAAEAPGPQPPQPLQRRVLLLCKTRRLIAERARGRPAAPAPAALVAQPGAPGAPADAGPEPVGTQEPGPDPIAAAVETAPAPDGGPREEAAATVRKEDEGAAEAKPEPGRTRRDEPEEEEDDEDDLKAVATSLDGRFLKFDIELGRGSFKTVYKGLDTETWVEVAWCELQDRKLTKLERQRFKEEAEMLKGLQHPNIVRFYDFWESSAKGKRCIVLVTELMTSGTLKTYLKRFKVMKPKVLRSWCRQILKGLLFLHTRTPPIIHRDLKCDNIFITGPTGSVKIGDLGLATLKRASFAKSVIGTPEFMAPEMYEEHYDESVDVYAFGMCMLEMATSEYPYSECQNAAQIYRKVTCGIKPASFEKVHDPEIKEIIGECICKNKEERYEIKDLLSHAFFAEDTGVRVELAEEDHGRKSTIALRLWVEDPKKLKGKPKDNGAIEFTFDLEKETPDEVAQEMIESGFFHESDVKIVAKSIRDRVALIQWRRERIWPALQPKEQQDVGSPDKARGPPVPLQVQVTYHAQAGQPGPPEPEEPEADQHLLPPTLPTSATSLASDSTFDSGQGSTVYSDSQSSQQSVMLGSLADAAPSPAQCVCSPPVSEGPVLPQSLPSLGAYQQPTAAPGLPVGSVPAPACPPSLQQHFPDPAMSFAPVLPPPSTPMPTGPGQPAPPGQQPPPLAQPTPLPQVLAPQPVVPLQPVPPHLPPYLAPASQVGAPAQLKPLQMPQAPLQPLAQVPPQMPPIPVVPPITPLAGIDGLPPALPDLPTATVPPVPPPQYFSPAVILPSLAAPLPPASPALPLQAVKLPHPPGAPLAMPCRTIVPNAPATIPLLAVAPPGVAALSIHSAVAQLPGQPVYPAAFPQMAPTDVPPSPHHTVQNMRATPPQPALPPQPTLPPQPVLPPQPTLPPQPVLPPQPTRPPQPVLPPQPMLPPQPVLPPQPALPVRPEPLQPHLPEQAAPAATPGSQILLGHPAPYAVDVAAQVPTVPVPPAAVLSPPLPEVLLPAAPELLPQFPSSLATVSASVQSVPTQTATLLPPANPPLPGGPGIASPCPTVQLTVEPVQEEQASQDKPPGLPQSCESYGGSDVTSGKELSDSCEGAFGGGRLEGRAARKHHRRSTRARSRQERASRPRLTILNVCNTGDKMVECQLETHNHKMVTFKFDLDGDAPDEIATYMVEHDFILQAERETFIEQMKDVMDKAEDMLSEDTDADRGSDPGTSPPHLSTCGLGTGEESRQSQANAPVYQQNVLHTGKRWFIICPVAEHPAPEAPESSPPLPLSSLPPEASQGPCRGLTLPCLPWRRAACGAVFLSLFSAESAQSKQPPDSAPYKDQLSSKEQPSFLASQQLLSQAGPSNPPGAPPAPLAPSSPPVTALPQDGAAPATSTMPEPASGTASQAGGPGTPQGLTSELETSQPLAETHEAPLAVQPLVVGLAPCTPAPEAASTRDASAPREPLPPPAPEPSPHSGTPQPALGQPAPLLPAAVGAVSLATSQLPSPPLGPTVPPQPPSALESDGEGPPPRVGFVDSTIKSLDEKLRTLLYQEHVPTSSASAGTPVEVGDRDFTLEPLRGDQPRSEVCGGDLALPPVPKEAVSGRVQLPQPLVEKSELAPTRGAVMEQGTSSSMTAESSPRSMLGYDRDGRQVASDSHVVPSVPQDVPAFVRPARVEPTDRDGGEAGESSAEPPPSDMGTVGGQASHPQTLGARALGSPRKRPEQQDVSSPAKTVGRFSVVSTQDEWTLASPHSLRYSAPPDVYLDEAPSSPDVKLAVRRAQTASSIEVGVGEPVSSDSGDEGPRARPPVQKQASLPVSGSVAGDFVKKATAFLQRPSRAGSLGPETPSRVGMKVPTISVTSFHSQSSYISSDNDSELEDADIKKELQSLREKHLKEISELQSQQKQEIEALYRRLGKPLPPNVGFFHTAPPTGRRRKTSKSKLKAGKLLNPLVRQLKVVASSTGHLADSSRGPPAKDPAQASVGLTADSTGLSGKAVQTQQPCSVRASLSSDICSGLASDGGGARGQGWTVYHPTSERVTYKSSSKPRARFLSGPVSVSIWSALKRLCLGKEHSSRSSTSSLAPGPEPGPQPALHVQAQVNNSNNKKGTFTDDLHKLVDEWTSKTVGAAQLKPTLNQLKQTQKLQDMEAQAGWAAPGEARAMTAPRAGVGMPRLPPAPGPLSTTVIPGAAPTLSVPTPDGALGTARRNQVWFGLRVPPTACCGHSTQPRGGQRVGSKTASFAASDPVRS
# Dual specificity tyrosine-phosphorylation-regulated kinase 3 (Homo sapiens), sequence (O43781 whole entry): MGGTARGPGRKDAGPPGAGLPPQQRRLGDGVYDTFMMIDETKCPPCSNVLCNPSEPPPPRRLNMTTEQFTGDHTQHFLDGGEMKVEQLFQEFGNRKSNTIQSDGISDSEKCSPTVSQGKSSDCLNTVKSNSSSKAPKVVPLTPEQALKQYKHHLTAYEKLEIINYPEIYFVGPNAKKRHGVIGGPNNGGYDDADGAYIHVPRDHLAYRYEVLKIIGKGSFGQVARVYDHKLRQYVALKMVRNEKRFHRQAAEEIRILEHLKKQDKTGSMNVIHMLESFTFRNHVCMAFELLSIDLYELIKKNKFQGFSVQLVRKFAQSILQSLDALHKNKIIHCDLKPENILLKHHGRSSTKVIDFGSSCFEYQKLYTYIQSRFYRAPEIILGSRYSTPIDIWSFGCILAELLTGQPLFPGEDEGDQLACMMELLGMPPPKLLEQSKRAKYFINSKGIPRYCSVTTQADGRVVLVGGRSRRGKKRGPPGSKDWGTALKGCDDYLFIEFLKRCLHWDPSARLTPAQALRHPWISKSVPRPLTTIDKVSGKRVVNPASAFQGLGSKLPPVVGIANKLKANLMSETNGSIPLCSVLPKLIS
SMILES,inhibition [1],inhibition [2],inhibition [3],inhibition [4],inhibition [5],inhibition [6],inhibition [7],inhibition [8],inhibition [9],inhibition [10],inhibition [11],inhibition [12],inhibition [13],inhibition [14],inhibition [15],inhibition [16],inhibition [17],inhibition [18],inhibition [19],inhibition [20],other results
CC(C)n1nc(-c2cnc(N)c(OC(F)(F)F)c2)cc1[C@H]1[C@@H]2CN(C3COC3)C[C@@H]21,0.6%,39.1%,17.6%,8.4%,4.4%,5.7%,7.8%,-6.8%,9.8%,25.1%,8.6%,7.8%,2.4%,1.9%,1.1%,69.5%,4.5%,7.8%,-4.5%,6.5%,inhibition [21]: 1.4%; inhibition [22]: 14.2%; inhibition [23]: 10.8%; IC50 [24]: 5.92 µM; Activity [25]: > 50%; Activity [26]: > 50%; Activity [27]: > 50%
Nc1ncc(-c2cc([C@H]3[C@@H]4CN(C5COC5)C[C@@H]43)n(CC3CC3)n2)cc1C(F)(F)F,-7.9%,58.5%,0.3%,2%,2.9%,4.3%,14.1%,2.9%,31.5%,22.2%,3.8%,0.8%,3.4%,-5%,-7.3%,40.5%,6.9%,7.8%,-4.7%,-2.4%,inhibition [21]: -0.6%; inhibition [22]: 11.2%; inhibition [23]: 18.4%; IC50 [24]: 3.5 µM; Activity [25]: > 50%; Activity [26]: > 50%; Activity [27]: > 50%

# Source: ChEMBL document CHEMBL4118097, “Selective Inhibitors of Dual Leucine Zipper Kinase (DLK, MAP3K12) with Activity in a Model of Alzheimer's Disease” (J Med Chem, 2017)
